# Source: ChEMBL document CHEMBL1147710, “Synthesis of (2E)-3-{2-[(substituted benzyl)oxy]phenyl}acrylaldehydes as novel anti-inflammatory agents” (Bioorg Med Chem Lett, 2006)
# pIC50: −log10 of the molar value.
# Columns and labels:
# [1] = system: Neutrophil; assay: Inhibition of PMA-induced superoxide formation in Sprague-Dawley rat neutrophil at 10 uM; format: functional
# In short: (§1)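 Superoxide generation by rat (Sprague Dawley) neutrophils stimulated with PMA at 3 nM. Test range 1–30 µM. Readout is superoxide formed in nmol/10⁶ cells/30 min, with percent inhibition versus control. N = 3.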
# [2] = system: Neutrophil; assay: Formation of fMLP-induced superoxide in Sprague-Dawley rat neutrophil at 1 uM per 10^6 cells after 30 min; format: functional
# In short: (§2)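 Rat (Sprague Dawley) neutrophils were stimulated with fMLP (0.3 µM) plus cytochalasin B (5 µg/mL). Superoxide formed was reported as nmol/10⁶ cells/30 min and percent inhibition versus control. IC50 was derived from the […] concentration series. N = 3.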
# [3] = system: Neutrophil; assay: Inhibition of fMLP-induced superoxide formation in Sprague-Dawley rat neutrophil at 1 uM; format: functional; in short: as §2
# [4] = system: Neutrophil; assay: Formation of PMA-induced superoxide in Sprague-Dawley rat neutrophil at 10 uM per 10^6 cells after 30 min; format: functional; in short: as §1
# [5] = system: Neutrophil; assay: Formation of PMA-induced superoxide in Sprague-Dawley rat neutrophil at 30 uM per 10^6 cells after 30 min; format: functional; in short: as §1
# [6] = system: Neutrophil; assay: Inhibition of PMA-induced superoxide formation in Sprague-Dawley rat neutrophil at 30 uM; format: functional; in short: as §1
# [7] = system: Neutrophil; assay: Formation of fMLP-induced superoxide in Sprague-Dawley rat neutrophil at 3 uM per 10^6 cells after 30 min; format: functional; in short: as §2
# [8] = system: Neutrophil; assay: Formation of fMLP-induced superoxide in Sprague-Dawley rat neutrophil at 10 uM per 10^6 cells after 30 min; format: functional; in short: as §2
# [9] = system: Neutrophil; assay: Inhibition of fMLP-induced superoxide formation in Sprague-Dawley rat neutrophil at 3 uM; format: functional; in short: as §2
# [10] = system: Neutrophil; assay: Inhibition of fMLP-induced superoxide formation in Sprague-Dawley rat neutrophil at 10 uM; format: functional; in short: as §2
# [11] = system: Neutrophil; assay: Inhibition of fMLP-induced superoxide formation in Sprague-Dawley rat neutrophil; format: functional, cell-based; in short: as §2
# [12] = system: Neutrophil; assay: Formation of fMLP-induced superoxide in Sprague-Dawley rat neutrophil at 30 uM per 10^6 cells after 30 min; format: functional; in short: as §2
# [13] = system: Neutrophil; assay: Inhibition of fMLP-induced superoxide formation in Sprague-Dawley rat neutrophil at 30 uM; format: functional; in short: as §2
# [14] = system: Neutrophil; assay: Formation of PMA-induced superoxide in Sprague-Dawley rat neutrophil at 1 uM per 10^6 cells after 30 min; format: functional; in short: as §1
# [15] = system: Neutrophil; assay: Formation of PMA-induced superoxide in Sprague-Dawley rat neutrophil at 3 uM per 10^6 cells after 30 min; format: functional; in short: as §1
# [16] = system: Neutrophil; assay: Formation of fMLP-induced superoxide in Sprague-Dawley rat neutrophil at 5 uM per 10^6 cells after 30 min; format: functional
# [17] = system: Neutrophil; assay: Inhibition of fMLP-induced superoxide formation in Sprague-Dawley rat neutrophil at 5 uM; format: functional
# [18] = system: Neutrophil; assay: Inhibition of PMA-induced superoxide formation in Sprague-Dawley rat neutrophil at 1 uM; format: functional; in short: as §1
# [19] = system: Neutrophil; assay: Inhibition of PMA-induced superoxide formation in Sprague-Dawley rat neutrophil at 3 uM; format: functional; in short: as §1
# [20] = system: Neutrophil; assay: Inhibition of PMA-induced superoxide formation in Sprague-Dawley rat neutrophil; format: functional, cell-based; in short: as §1
# [21] = system: Neutrophil; assay: Increase in cAMP level in Sprague-Dawley rat neutrophil; format: functional, cell-based
# In short: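 Neutrophils were treated for 10 min with the indicated concentrations, with DMSO giving the basal level. Cellular cAMP was measured by enzyme immunoassay kit. Values are means SD of three experiments.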
pIC50 [11],SMILES,inhibition at 10 µM [1],Activity [4],Activity [5],inhibition at 30 µM [6],Activity [7],Activity [8],inhibition at 3 µM [9],inhibition at 10 µM [10],Activity [12],inhibition at 30 µM [13],other results
5.59,COc1ccc(OCc2ccccc2)c(/C=C/C=O)c1,-24%,9.42 nmol,9.19 nmol,-20.9%,1.37 nmol,0.53 nmol,52.2%,81.2%,,,Activity [2]: 2.09 nmol; inhibition at 1 µM [3]: 26.7%
4.96,Cc1ccc(COc2ccccc2/C=C/C=O)cc1,-13.2%,8.53 nmol,9.51 nmol,-25.8%,2.24 nmol,1.57 nmol,21.9%,45.1%,0.78 nmol,73.2%,
5.18,CN1CCN(CCCN2c3ccccc3Sc3ccc(C(F)(F)F)cc32)CC1 [TRIFLUOPERAZINE],83.3%,,,,2.8 nmol,0.54 nmol,1.7%,79.5%,,,Activity [14]: 5.48 nmol; Activity [15]: 3.4 nmol; Activity [16]: 2.1 nmol; inhibition at 5 µM [17]: 24.2%; inhibition at 1 µM [18]: 27.6%; inhibition at 3 µM [19]: 55.4%; pIC50 [20]: 5.57
5.13,O=C/C=C/c1ccccc1OCc1ccc(Cl)cc1,-23.9%,9.41 nmol,9.26 nmol,-22%,2.23 nmol,1.05 nmol,22.4%,63.1%,0.37 nmol,86.9%,
4.81,O=Cc1ccccc1OCc1ccccc1,,,,,1.01 nmol,0.86 nmol,36.1%,40.6%,0.62 nmol,60.8%,Activity [21]: Dose-dependent effect
5.37,O=C/C=C/c1ccccc1OCc1ccc(Cl)c(Cl)c1,1.9%,7.77 nmol,11.4 nmol,-51.1%,2.03 nmol,0.6 nmol,29.4%,79.8%,,,Activity [2]: 2.56 nmol; inhibition at 1 µM [3]: 11.7%
5.35,O=C/C=C/c1ccccc1OCc1cccc(F)c1,-6.2%,8.07 nmol,9.38 nmol,-23.7%,1.7 nmol,0.76 nmol,40.3%,73%,0.46 nmol,83.9%,
5.36,O=C/C=C/c1ccccc1OCc1ccccc1Cl,-30.1%,9.86 nmol,8.39 nmol,-10.9%,1.69 nmol,0.82 nmol,40.1%,71.4%,0.29 nmol,89.7%,
5.42,COc1ccc(COc2ccccc2/C=C/C=O)cc1,-24.5%,9.45 nmol,9.28 nmol,-22.2%,1.58 nmol,0.81 nmol,44.6%,71.3%,0.33 nmol,88.2%,
5.02,COc1ccc(OCc2ccccc2Cl)c(/C=C/C=N/O)c1,1.5%,5.27 nmol,7.62 nmol,-44.4%,2.45 nmol,2.09 nmol,29.5%,40.4%,0.78 nmol,77.7%,
5.48,O=C/C=C/c1ccccc1OCc1ccccc1F,-24.1%,9.45 nmol,9.82 nmol,-29.4%,1.48 nmol,0.72 nmol,47.5%,75.1%,0.35 nmol,87.6%,
,O=C/C=C/c1ccccc1OCc1ccc(Cl)cc1Cl,-22.7%,9.29 nmol,9.84 nmol,-29.8%,,2.16 nmol,,24.4%,1.76 nmol,39.9%,
5.37,COc1ccc(OCc2ccccc2)c(/C=C/C=N/O)c1,7.6%,4.97 nmol,6.9 nmol,-29.4%,2.03 nmol,1.05 nmol,41.9%,70%,0.48 nmol,86%,
5.38,COc1ccc(OCc2cccc(Cl)c2)c(/C=C/C=O)c1,-35.7%,10.3 nmol,9.96 nmol,-31.2%,1.82 nmol,0.67 nmol,36.8%,77.7%,,,Activity [2]: 2.54 nmol; inhibition at 1 µM [3]: 11.4%
5.23,O=C/C=C/c1ccccc1OCc1cccc(Cl)c1,-30.1%,9.85 nmol,9.06 nmol,-18.7%,2 nmol,0.99 nmol,31.2%,65.7%,0.34 nmol,88%,
,COc1ccc(OCc2ccccc2Cl)c(/C=C/C=O)c1,-17.5%,8.94 nmol,9.63 nmol,-26.9%,,1.89 nmol,,34.3%,1.69 nmol,40.9%,
,COc1ccc(OCc2ccc(Cl)cc2)c(/C=C/C=O)c1,-23.3%,9.39 nmol,9.55 nmol,-25.5%,,2.1 nmol,,27.1%,1.9 nmol,33.4%,
5.19,O=C/C=C/c1ccccc1OCc1ccccc1,-13.5%,8.61 nmol,9.39 nmol,-23.6%,1.96 nmol,1.05 nmol,31.8%,63.7%,0.48 nmol,83.2%,
,O=C/C=C/c1ccccc1OCc1c(Cl)cccc1Cl,-50.6%,11.4 nmol,12 nmol,-59.2%,,1.71 nmol,,40.3%,1.54 nmol,46.8%,
,COc1ccc(OCc2ccc(Cl)cc2)c(/C=C/C=N/O)c1,-124%,11.9 nmol,12.1 nmol,-132%,,2.53 nmol,,27.9%,2.41 nmol,31.6%,
,O=C/C=C/c1ccccc1OCc1cccc(Cl)c1Cl,11.2%,6.72 nmol,6.29 nmol,17.3%,,2.39 nmol,,17.4%,1.75 nmol,39.9%,
